Assay results pooled from the literature.
Compare with care: the assays were run in different laboratories.
Oprk1: Kappa-type opioid receptor (Oprk1, Mus musculus, UniProt P33534)
BCHE: Cholinesterase (BCHE, Homo sapiens, UniProt P06276)

| Structure (SMILES) | target | read-out | action | method | concentration | endpoint | value |
| --- | --- | --- | --- | --- | --- | --- | --- |
| CN1CCC[C@H]1c1cccnc1 | Sodium-dependent noradrenaline transporter (SLC6A2, Homo sapiens, UniProt P23975) | ligand displacement | – | – | 50 µM | inhibition | 8.2% |
| CC(C)[C@H](CN1CCc2ccccc2C1)NC(=O)c1cccc(-c2cccc(O)c2)c1 | Oprk1 | ligand displacement | – | radioligand | 10 µM | inhibition | 81% |
| COc1cc(/C=C/C(=O)O)ccc1OCc1cn(CC(=O)Nc2ccc(Cl)cc2Cl)nn1 | BCHE | enzyme activity | inhibitor | Ellman | 40 µM | inhibition | 58.2% |
| c1cncc([C@@H]2CCCN2)c1 | Muscarinic acetylcholine receptor M5 (CHRM5, Homo sapiens, UniProt P08912) | ligand displacement | – | – | 50 µM | inhibition | -2.02% |
| [2H]c1c([2H])c([C@]2([2H])CCCN2C(=O)C(C)(C)Oc2ccc3cn[nH]c3c2)c([2H])c([2H])c1C([2H])([2H])[2H] | MAP kinase-interacting serine/threonine-protein kinase 2 (MKNK2, Homo sapiens, UniProt Q9HBH9) | binding | – | competition with immobilised ligand | 1 µM | remaining binding | 100% |
| CC(C)[C@H](CN1CCc2ccccc2C1)NC(=O)Cc1c[nH]c2ccccc12 | Oprk1 | ligand displacement | – | radioligand | 10 µM | inhibition | 90% |
| COc1cc(/C=C/C(=O)O)ccc1OCc1cn(CC(=O)Nc2ccc(Cl)cc2)nn1 | BCHE | enzyme activity | inhibitor | Ellman | 40 µM | inhibition | 22.2% |
| CC(C)CC(=O)OC[C@H]1O[C@@](C#N)(c2ccc3c(N)ncnn23)[C@H](O)[C@@H]1O | Neuronal acetylcholine receptor; alpha3/beta4 (Homo sapiens, UniProt P30926+P32297) | cell-free assay | – | – | 20 µM | inhibition | -5% |
